Counter-ions that a name gives are not always drawn.
How the values were obtained:
Bacillus cereus [1] = test: Antibacterial activity against Bacillus cereus using 50 uL of compound solution from 500 ug/mL stock solution after 24 hr by agar disk diffusion method; type: functional
How it was run: (§1)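 Agar disk diffusion. Plates were spread with 1 mL culture containing 1 × 10^7 CFU: S. aureus and E. coli on tryptic soy agar, B. cereus and P. aeruginosa on nutrient agar. Each 8 mm filter-paper disc was blotted with 50 μL of a 500 μg/mL sample. Kanamycin sulfate 50 μg/mL discs were the positive control. Plates ran 24 h at 37 °C, and inhibition-zone diameter was measured in triplicate.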

Pseudomonas aeruginosa [2] = test: Antibacterial activity against Pseudomonas aeruginosa using 50 uL of compound solution from 500 ug/mL stock solution after 24 hr by agar disk diffusion method; type: functional; how it was run: as §1
Rhizoctonia solani [3] = test: Antifungal activity against Rhizoctonia solani assessed as growth inhibition at 500 ug/mL after 2 days; type: functional; conditions: 48 h, read-out: GI
How it was run: (§2)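 Rhizoctonia solani plugs were set centrally on PDA dishes holding test sample at 25 to 500 μg/mL. Mycelial diameter (mm) was measured after 2 days, in triplicate.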

Escherichia coli [4] = test: Antibacterial activity against Escherichia coli using 50 uL of compound solution from 500 ug/mL stock solution after 24 hr by agar disk diffusion method; type: functional; how it was run: as §1
Staphylococcus aureus [5] = test: Antibacterial activity against Staphylococcus aureus using 50 uL of compound solution from 500 ug/mL stock solution after 24 hr by agar disk diffusion method; type: functional; how it was run: as §1
Botrytis cinerea [6] = test: Antifungal activity against Botryotinia fuckeliana assessed as growth inhibition at 500 ug/mL after 4 days; type: functional; conditions: 96 h, read-out: GI
How it was run: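 Mycelial plug of B. cinerea was placed at the centre of PDA dishes containing test sample at 25 to 500 μg/mL. Colony diameter (mm) was read after 4 days, in triplicate.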

Staphylococcus aureus [7] = test: Antibacterial activity against Staphylococcus aureus after 24 hr by agar disk diffusion method; type: functional, organism-based; how it was run: as §1
Rhizoctonia solani [8] = test: Antifungal activity against Rhizoctonia solani assessed as inhibition of mycelium growth after 2 days; type: functional, organism-based; how it was run: as §2
Botrytis cinerea [9] = test: Antifungal activity against Botryotinia fuckeliana as inhibition of mycelium growth after 4 days; type: functional, organism-based
How it was run: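 Mycelial plugs of the pathogen placed at the centre of PDA Petri dishes holding 10 mL of test sample at 25 to 500 μg/mL. Mycelial diameter (mm) measured after 4 days for B. cinerea. Run in triplicate.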

Pseudomonas aeruginosa [10] = test: Antibacterial activity against Pseudomonas aeruginosa at 50 ug/mL after 24 hr by agar disk diffusion method; type: functional; conditions: read-out: DIZ
Escherichia coli [11] = test: Antibacterial activity against Escherichia coli at 50 ug/mL after 24 hr by agar disk diffusion method; type: functional; conditions: read-out: DIZ
Bacillus cereus [12] = test: Antibacterial activity against Bacillus cereus at 50 ug/mL after 24 hr by agar disk diffusion method; type: functional; conditions: read-out: DIZ
Staphylococcus aureus [13] = test: Antibacterial activity against Staphylococcus aureus at 50 ug/mL after 24 hr by agar disk diffusion method; type: functional; conditions: read-out: DIZ

SMILES | diameter of the inhibition zone (DIZ) (Bacillus cereus [1]) | diameter of the inhibition zone (DIZ) (Pseudomonas aeruginosa [2]) | inhibition of growth at 500 µg/mL (Rhizoctonia solani [3]) | diameter of the inhibition zone (DIZ) (Escherichia coli [4]) | diameter of the inhibition zone (DIZ) (Staphylococcus aureus [5]) | inhibition of growth at 500 µg/mL (Botrytis cinerea [6]) | IC50 (Staphylococcus aureus [7]) | growth inhibition (GI) (Rhizoctonia solani [8]) | growth inhibition (GI) (Botrytis cinerea [9]) | zone of inhibition at 50 µg/mL (Pseudomonas aeruginosa [10]) | zone of inhibition at 50 µg/mL (Escherichia coli [11]) | zone of inhibition at 50 µg/mL (Bacillus cereus [12]) | zone of inhibition at 50 µg/mL (Staphylococcus aureus [13])
Cc1cc(O)c2c(c1)C(=O)c1cccc(O)c1C2=O [CHRYSOPHANOL] | <10 mm | <10 mm | 21.2% | <10 mm | <10 mm | 22.5% | – | – | – | – | – | – | –
O=C1c2cc(CO)cc(O)c2C(=O)c2cccc(O)c21 | 10.66 mm | <10 mm | 25.4% | <10 mm | 17.67 mm | 53.7% | 117 µM | Dose-dependent effect | – | – | – | – | –
Cc1cc(O)c2c(c1)C(=O)c1cc(O)cc(O)c1C2=O [EMODIN] | 10 mm | <10 mm | 39% | <10 mm | 11 mm | 51.7% | 46.3 µM | – | Dose-dependent effect | – | – | – | –
O=C1c2ccccc2C(=O)c2c(O)cc(CO)cc21 [OMEGA-HYDROXYPACHYBASIN] | 11 mm | <10 mm | 41.5% | <10 mm | 20 mm | 47.3% | 123 µM | – | – | – | – | – | –
NC[C@H]1O[C@H](O[C@H]2[C@H](O)[C@@H](O[C@H]3O[C@H](CO)[C@@H](O)[C@H](N)[C@H]3O)[C@H](N)C[C@@H]2N)[C@H](O)[C@@H](O)[C@@H]1O [KANAMYCIN SULFATE] | – | – | – | – | – | – | – | – | – | 13 mm | 12 mm | 15 mm | 13 mm
Cc1cc(O)c2c(c1)C(=O)c1ccccc1C2=O [PACHYBASIN] | <10 mm | <10 mm | 13.9% | <10 mm | 10.33 mm | 6% | – | – | – | – | – | – | –
O=C1c2ccc(O)cc2C(=O)c2c(O)cc(CO)cc21 | <10 mm | <10 mm | 67.3% | <10 mm | 14.33 mm | 92.8% | 221 µM | – | Dose-dependent effect | – | – | – | –

— ChEMBL document CHEMBL3046179, “Study on the anthraquinones separated from the cultivation of Trichoderma harzianum strain Th-R16 and their biological activity” (J Agric Food Chem, 2009)
